Results reported in ChEMBL document CHEMBL3351536, “A new avenue toward androgen receptor pan-antagonists: C2 sterically hindered substitution of hydroxy-propanamides” (J Med Chem, 2014).
pIC50: −log10 of the molar value. The source made the active and inactive calls. The rule behind the calls is not given here.

What was measured:
[1] = target: T1, Androgen receptor (Homo sapiens) (UniProt P10275); experiment: Displacement of [3H]R1881 from androgen receptor in human LNCAP cells at 1 uM after 24 hrs by liquid scintillation counting; type: cell-based
T1 sequence (whole entry): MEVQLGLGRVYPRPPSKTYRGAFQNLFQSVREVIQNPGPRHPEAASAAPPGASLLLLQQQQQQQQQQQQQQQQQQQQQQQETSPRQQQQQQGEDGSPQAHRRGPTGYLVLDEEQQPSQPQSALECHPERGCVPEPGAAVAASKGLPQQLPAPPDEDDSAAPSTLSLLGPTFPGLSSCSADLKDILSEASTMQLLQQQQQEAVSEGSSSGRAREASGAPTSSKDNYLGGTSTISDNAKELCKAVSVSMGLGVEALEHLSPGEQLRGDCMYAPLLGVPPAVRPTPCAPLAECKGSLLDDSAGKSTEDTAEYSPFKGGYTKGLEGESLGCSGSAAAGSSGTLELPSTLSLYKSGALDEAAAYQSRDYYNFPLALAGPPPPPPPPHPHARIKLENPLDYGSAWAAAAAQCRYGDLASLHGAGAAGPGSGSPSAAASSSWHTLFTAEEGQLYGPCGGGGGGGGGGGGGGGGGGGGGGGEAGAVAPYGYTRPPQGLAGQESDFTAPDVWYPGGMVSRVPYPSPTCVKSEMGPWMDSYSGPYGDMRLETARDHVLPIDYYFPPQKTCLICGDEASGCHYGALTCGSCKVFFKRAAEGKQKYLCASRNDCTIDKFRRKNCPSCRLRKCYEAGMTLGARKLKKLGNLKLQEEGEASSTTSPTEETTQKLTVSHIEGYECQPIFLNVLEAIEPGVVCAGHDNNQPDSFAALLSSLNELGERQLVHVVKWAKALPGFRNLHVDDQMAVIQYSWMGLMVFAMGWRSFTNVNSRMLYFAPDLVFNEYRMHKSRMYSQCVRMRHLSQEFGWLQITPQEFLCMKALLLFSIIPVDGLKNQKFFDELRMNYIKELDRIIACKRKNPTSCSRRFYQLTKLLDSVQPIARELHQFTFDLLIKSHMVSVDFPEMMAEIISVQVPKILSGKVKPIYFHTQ

[2] = target: T1, Androgen receptor (Homo sapiens); experiment: Displacement of [3H]R1881 from androgen receptor in human LNCAP cells at 2 uM after 24 hrs by liquid scintillation counting; type: cell-based
[3] = target: T1, Androgen receptor (Homo sapiens); experiment: Effect on nuclear import of wild-type human androgen receptor expressed in COS7 cells at 10 uM after 1 hr by immunofluorescence analysis; type: cell-based; conditions: COS-7
How it was run: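 Cos-7 cells on coverslips made quiescent, transfected with 1 μg pSG5-hAR, then stimulated with 10 nM R1881 for 60 min ± compounds. AR detected by immunofluorescence with anti-C19 antibody and Texas red secondary; nuclei stained with Hoechst.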

LNCaP [4] = experiment: Inhibition of R1881-induced DNA synthesis in human LNCAP cells at 10 to 20 uM after 18 hrs by BrdU incorporation assay; type: functional, cell-based
How it was run: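 Quiescent LNCaP cells on coverslips treated 18 h with 10 nM R1881 ± compound (10 or 20 μM), then pulsed with 100 μM BrdU. Incorporation scored by anti-BrdU immunofluorescence as % of total nuclei.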

LNCaP [5] = experiment: Inhibition of R1881-induced migration of human LNCAP cells at 10 uM by transwell assay; type: functional, cell-based
How it was run: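 Quiescent LNCaP cells on collagen-coated transwell filters, 24 h after seeding, treated with 10 nM R1881 ± 10 μM compound. Migrated cells stained with Hoechst and counted by fluorescence microscopy; data given as relative increase in migrated cells.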

LNCaP [6] = experiment: Inhibition of R1881-induced migration of human LNCAP cells at 10 uM after 24 hrs by wound-healing assay; type: functional, cell-based
How it was run: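 Confluent quiescent LNCaP monolayers scratched, washed, and given 10 nM R1881 ± 10 μM compound for 24 h. Wound closure assessed from phase-contrast images; four experiments.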

LNCaP [7] = experiment: Effect on cell migration in serum-stimulated human LNCAP cells by transwell assay; type: ADME, cell-based
[8] = Inhibition of R1881-induced DNA synthesis in Androgen receptor-negative human DU145 cells at 10 to 20 uM after 18 hrs by BrdU incorporation assay; type: cell-based; conditions: du-145, 18 h
LNCaP [9] = experiment: Growth inhibition of human LNCAP cells expressing mutant androgen receptor after 144 hrs by SRB assay; type: cell-based; conditions: Homo sapiens, LNCaP, read-out: GI50
How it was run: (§1)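 Cells exposed for 144 h starting 24 h after seeding, 5000 cells/well. SRB assay with OD read at 490 nm. Growth inhibition calculated as (ODtreated−ODzero)/(ODcontrol−ODzero)×100; OD below ODzero counted as cell killing. Octuplicate wells, three independent experiments; IG50 and LC50 taken from this calculation.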

[10] = Growth inhibition of human LNCaP-AR cells expressing wild-type androgen receptor after 144 hrs by SRB assay; type: functional; how it was run: as §1
LNCaP [11] = experiment: Growth inhibition of (R)-bicalutamide-resisitant human LNCAP cells after 144 hrs by SRB assay; type: functional; how it was run: as §1
[12] = Growth inhibition of human VCaP cells after 144 hrs by SRB assay; type: functional; how it was run: as §1
[13] = target: T1, Androgen receptor (Homo sapiens); experiment: Inhibition of androgen receptor in R1881-stimulated human LNCAP cells assessed as reduction in PSA mRNA level at 0.5 to 20 uM after 24 hrs by RT-PCR analysis; type: cell-based
[14] = target: T1, Androgen receptor (Homo sapiens); experiment: Inhibition of androgen receptor in human LNCAP cells assessed as reduction in PSA mRNA level at 0.5 to 20 uM after 24 hrs by RT-PCR analysis; type: cell-based
LNCaP [15] = experiment: Inhibition of cell survival in (R)-bicalutamide-resisitant human LNCAP cells after 144 hrs by TUNEL assay; type: cell-based
How it was run: (§2)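 Cells treated 144 h starting 24 h after seeding. Fixed in 1% paraformaldehyde then 70% ethanol, labeled with TUNEL mix (TdT, FITC-dUTP) for 60 min at 37 °C, counterstained with propidium iodide/RNase, and analyzed by flow cytometry for % apoptotic cells. For LNCaP and LNCaP-AR, compounds at 20 μM, three independent experiments.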

[16] = Inhibition of cell survival in human VCaP cells after 144 hrs by TUNEL assay; type: cell-based; how it was run: as §2
CWR22R = experiment: Inhibition of cell survival in human CWR22Rv1 cells after 144 hrs by TUNEL assay; type: functional, cell-based; conditions: 22Rv1, 144 h
[17] = target: T1, Androgen receptor (Homo sapiens); experiment: Inhibition of androgen receptor in R1881-stimulated (R)-bicalutamide-resisitant human LNCAP cells assessed as reduction in PSA mRNA level at 20 uM after 24 hrs by RT-PCR analysis; type: cell-based
How it was run: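 LNCaP or LNCaP-Rbic cells (Rbic kept in 20 μM bicalutamide), 24 h after seeding, stimulated with 10 nM R1881 and treated 24 h with 10 or 20 μM compound. PSA mRNA measured by SYBR Green real-time RT-PCR in triplicate reactions, normalized to GAPDH and HPRT, expressed as fold over untreated. Two independent experiments.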

VCaP [18] = experiment: Antitumor activity against human VCaP cells xenografted in CD-1 nu/nu mouse assessed as tumor regression at 10 mg/kg, po for 4 consecutive weeks starting on day 35 of tumor implantation measured after 100 days; type: functional, organism-based; parameters: dose 10 mg/kg
How it was run: (§3)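 Male CD-1 nu/nu mice, 5–6 weeks old, injected s.c. in the flank with 10⁶ VCaP cells in 50% Matrigel/50% serum-free medium. When tumors reached 50–100 mg, mice were randomized, 5 per group. Daily oral gavage at 10 mg/kg for 4 weeks in 80% PEG-400/20% Tween-80; controls got vehicle. Tumor weight from caliper (a×b²/2) three times weekly; body weight monitored.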

VCaP [19] = experiment: Antitumor activity against human VCaP cells xenografted in CD-1 nu/nu mouse assessed as tumor regression at 10 mg/kg, po for 4 consecutive weeks starting on day 35 of tumor implantation measured after 60 days; type: functional, organism-based; parameters: dose 10 mg/kg; how it was run: as §3
Mus musculus = experiment: Toxicity in human VCaP cells xenografted CD-1 nu/nu mouse assessed as body weight loss at 10 mg/kg, po for 4 consecutive weeks starting on day 35 of tumor implantation measured up to 100 days; type: organism-based; parameters: dose 10 mg/kg, route oral; conditions: in vivo, 2400 h; how it was run: as §3
[20] = Cytotoxicity against african green monkey COS7 cells; type: cell-based; conditions: chlorocebus aethiops, cos-7
LNCaP [21] = experiment: Cytotoxicity against human LNCAP cells expressing mutant androgen receptor assessed as reduction in cell viability; type: cell-based
LNCaP [22] = experiment: Induction of apoptosis in human LNCAP cells expressing mutant androgen receptor at 20 uM after 144 hrs by TUNEL assay; type: cell-based; how it was run: as §2
LNCaP-AR = experiment: Induction of apoptosis in human LNCaP-AR cells expressing wild-type androgen receptor at 20 uM after 144 hrs by TUNEL assay; type: functional; how it was run: as §2
DU-145 = experiment: Cytotoxicity against human DU145 cells after 144 hrs by SRB assay; type: cell-based; conditions: du-145, 144 h; how it was run: as §1
[23] = Cytotoxicity against human PC3 cells after 144 hrs by SRB assay; type: cell-based; conditions: pc-3, 144 h; how it was run: as §1

N#Cc1ccc(C[C@](O)(CS(=O)(=O)c2ccc(F)cc2)C(=O)Nc2ccc(C#N)c(C(F)(F)F)c2)cc1
inhibition [1]: 60% | inhibition [2]: 65% | Activity [3]: inactive | inhibition (LNCaP [4]): Active | inhibition (LNCaP [5]): Active | inhibition (LNCaP [6]): Active | Activity (LNCaP [7]): Non-toxic | Activity [8]: Non-toxic | GI50 (LNCaP [9]): 1600 nM | GI50 [10]: 4.9 µM | GI50 (LNCaP [11]): 6.43 µM | GI50 [12]: 1420 nM | inhibition [13]: inactive | inhibition [14]: Active | Activity (LNCaP [15]): Non-toxic | Activity [16]: Non-toxic | pIC50 (CWR22R): 5.30 | inhibition [17]: Active | Activity (VCaP [18]): Active | Activity (VCaP [19]): Active | Activity (Mus musculus): Non-toxic | Activity [20]: Non-toxic | Activity (LNCaP [21]): Non-toxic | Activity (LNCaP [22]): Non-toxic | Activity (LNCaP-AR): inactive | Activity (DU-145): Non-toxic | Activity [23]: Non-toxic
